# Results from article PMC9320808 (Chemmedchem, 2022).
# Where two headings read alike, the source gives them in different places.
# Tests used:
# PD‐1/PD−L1 = PD‐1/PD−L1 (Homo sapiens, UniProt Q9NZQ7); assay: Homogenous time-resolved fluorescence; type: binding; conditions: read-out: Measured IC50; HTRF PD-1/PD-L1 assay; mean±SD, n=2–3 in triplicate
# In short: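 Competitive TR-FRET (HTRF) kit assay: PD-L1-6His-tag and PD-1-Ig, detected by anti-human IgG-Eu³⁺ cryptate and anti-6HIS-XL665 antibody. Test compounds plated per the kit instructions. Signal read on a multimode plate reader, and IC50 derived from the inhibition of PD-1/PD-L1 binding.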
# PD−L1 = conditions: cited from earlier work
# Sequence of PD‐1/PD−L1 (Q9NZQ7 19-238 limits assumed): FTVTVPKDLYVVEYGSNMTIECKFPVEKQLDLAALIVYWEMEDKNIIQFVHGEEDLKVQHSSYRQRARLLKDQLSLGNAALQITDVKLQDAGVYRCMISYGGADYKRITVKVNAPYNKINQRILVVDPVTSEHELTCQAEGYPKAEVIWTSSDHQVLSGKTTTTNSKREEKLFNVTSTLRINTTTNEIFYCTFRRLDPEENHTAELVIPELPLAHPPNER
Substance,IC50 (PD‐1/PD−L1),"IC50 (PD−L1; read-out: Reported IC50, literature value)","IC50 (PD−L1; read-out: reported IC50, reported value for BMS71)"
Atezolizumab: therapeutic antibody targeting PD−L1,2.25 ± 0.36 nM,3.83 nM,–
Cyclo(AcPhe−^mPhe−^mNle−^mGly−Asp−Val−^mPhe−Tyr−^mGly−Trp−Tyr−Leu−Cys)‐Gly−NH2 [BMS71],–,–,7 nM
